Assay results: ChEMBL document CHEMBL4017529, “Rational Design of Selective Adenine-Based Scaffolds for Inactivation of Bacterial Histidine Kinases” (J Med Chem, 2017)
Active and inactive are the calls of the source. The rule behind the calls is not given here.

What was measured:
[1] = test system: Thermotoga maritima; test: Induction of Thermotoga maritima His-tagged HK853 expressed in Escherichia coli BL21(DE3)pLysS Rosetta aggregation at 100 uM after 30 mins by PAGE analysis
Procedure, shortened: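 Samples were run on 7.5% native-PAGE and silver stained. Aggregation was scored as loss of the dimeric HK853 band. NH125 served as positive aggregation control.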

[2] = target: T1, Heat shock protein HSP 90-alpha (Homo sapiens, UniProt P07900); test: Inhibition of full length human C-terminal His-tagged Hsp90 alpha expressed in Escherichia coli at […] by fluorescence polarization assay relative to control
[3] = test system: Thermotoga maritima; test: Induction of Thermotoga maritima His-tagged HK853 expressed in Escherichia coli BL21(DE3)pLysS Rosetta aggregation at […] after 30 mins by PAGE analysis
[4] = target: T1, Heat shock protein HSP 90-alpha; test: Inhibition of full length human C-terminal His-tagged Hsp90 alpha expressed in Escherichia coli by fluorescence polarization assay
[5] = Selectivity ratio of IC50 for human full length C-terminal His-tagged Hsp90 alpha expressed in Escherichia coli to IC50 for Thermotoga maritima His-tagged HK853 expressed in Escherichia coli BL21(DE3)pLysS Rosetta
[6] = test system: Thermotoga maritima; test: Binding affinity to Thermotoga maritima His-tagged HK853 D411A mutant expressed in Escherichia coli BL21(DE3)pLysS Rosetta assessed as change in melting temperature at 1 mM by SYPRO orange dye based differential scanning fluorimetric analysis
[7] = test system: Thermotoga maritima; test: Binding affinity to wild type Thermotoga maritima His-tagged HK853 expressed in Escherichia coli BL21(DE3)pLysS Rosetta assessed as change in melting temperature at 1 mM by SYPRO orange dye based differential scanning fluorimetric analysis
Procedure, shortened: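 Wild-type HK853 at 2–5 µM final in reaction buffer, with SYPRO orange at 5x final. Compound was added at 1 mM final from a 25 mM DMSO stock; the control got DMSO alone. Reactions were 25 µL, made up on ice. Melt ran 20–95 °C at 1 °C min⁻¹ with HEX-filter fluorescence. Tm came from the melt curves, and ΔTm was taken against the control.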

[8] = test system: Thermotoga maritima; test: Induction of Thermotoga maritima His-tagged HK853 aggregation expressed in Escherichia coli BL21(DE3)pLysS Rosetta at >= […] after 30 mins by PAGE analysis
[9] = Inhibition of BODIPY-FL-ATPgammaS binding to Thermotoga maritima His-tagged HK853 expressed in Escherichia coli BL21(DE3)pLysS Rosetta preincubated for 30 mins followed by 1 hr incubation by SDS-PAGE in-gel fluorescence assay
[10] = test system: Thermotoga maritima; test: Inhibition of ATPgammaS-BODIPY binding to Thermotoga maritima His-tagged HK853 expressed in Escherichia coli BL21(DE3)pLysS Rosetta at […] preincubated for 30 mins prior to ATPgammaS-BODIPY addition measured after 1 hr by […] SDS-PAGE analysis

## Clc1ccccc1CSc1ncnc2[nH]cnc12
[1]
  Activity: Active

## Nc1ncnc2c1ncn2CCN1CCOCC1
[1]
  Activity: Active

## c1ccc(CCNc2ncnc3[nH]cnc23)cc1
[2]
  inhibition: > 45%

## CC1CCN(c2ncnc3[nH]cnc23)CC1
[1]
  Activity: Active

## Cn1cnc2c(N)nc(Cl)nc21
[3]
  Activity: inactive
[4]
  IC50: > 1250 µM
[5]
  Ratio IC50: 10 to 2000
[2]
  inhibition: > 45%

## Brc1cccc(CSc2ncnc3[nH]cnc23)c1
[1]
  Activity: Active

## COc1ccccc1N1CCN(c2[nH]cnc3ncnc2-3)CC1
[1]
  Activity: Active

## Clc1c(CSc2ncnc3[nH]cnc23)ccc2c1OCO2
[1]
  Activity: Active

## Cc1ccccc1OCn1cnc2c(N)ncnc21
[1]
  Activity: Active

## c1ccc(CSc2ncnc3[nH]cnc23)cc1
[1]
  Activity: Active

## c1ccc(N2CCN(c3ncnc4[nH]cnc34)CC2)nc1
[1]
  Activity: Active

## CCCN(CCC)c1[nH]cnc2ncnc1-2
[6]
  ΔTm: < 2 °C
[7]
  ΔTm: 10 °C
[5]
  Ratio IC50: 10 to 2000
[2]
  inhibition: > 45%

## Nc1nc(Cl)nc2c1ncn2[C@@H]1O[C@H](CO)[C@@H](O)[C@H]1O
[2]
  inhibition: > 45%

## Brc1ccc(CSc2[nH]cnc3ncnc2-3)cc1
[1]
  Activity: Active

## c1ccc(Nc2ncnc3[nH]cnc23)cc1
[8]
  Activity: inactive

## COc1ccc(OC)c(NC(=O)CSc2ncnc3[nH]cnc23)c1
[1]
  Activity: Active

## Nc1ncnc2c1ncn2[C@@H]1O[C@H](COP(=O)(O)OP(=O)(O)O)[C@@H](O)[C@H]1O [ADENOSINE DIPHOSPHATE]
[6]
  ΔTm: < 2 °C
[7]
  ΔTm: 10 °C
[9]
  IC50: 2.4 µM

## Nc1ncnc2c1ncn2[C@@H]1O[C@H](COP(=O)(O)O)[C@@H](O)[C@H]1O [ADENOSINE PHOSPHATE]
[9]
  IC50: 1030 µM

## NS(=O)(=O)c1ccc(CCNc2ncnc3[nH]cnc23)cc1
[1]
  Activity: Active

## FC(F)(F)c1cccnc1N1CCN(c2[nH]cnc3ncnc2-3)CC1
[1]
  Activity: Active

## CC[C@@H](Nc1ncnc2nc[nH]c12)c1nc2cccc(F)c2c(=O)n1-c1ccccc1
[10]
  inhibition: inactive

## C=CCSc1ncnc2[nH]cnc12
[1]
  Activity: Active

## Nc1ncnc2c1ncn2[C@@H]1O[C@H](COP(=O)(O)OP(=O)(O)OP(=O)(O)O)[C@@H](O)[C@H]1O [ADENOSINE TRIPHOSPHATE]
[9]
  IC50: 27 µM

## Clc1ccc(CSc2[nH]cnc3ncnc2-3)cc1
[1]
  Activity: Active

## CC1CC(Nc2ncnc3[nH]cnc23)CC(C)(C)C1 (centres undefined)
[5]
  Ratio IC50: 10 to 2000

## C=CC(=O)N1CCC[C@H](n2nc(-c3ccc(Oc4ccccc4)cc3)c3c(N)ncnc32)C1
[10]
  inhibition: inactive
